# Active and inactive are the calls of the source. The calls are words filed in the database; no cut-off is given here.
# Key:
# [1] = target: T1, Proton-coupled folate transporter (Homo sapiens) (UniProt Q96NT5); assay: Inhibition of human PCFT-mediated [3H]MTX uptake ectopically expressed in chinese hamster R2 cells at 10 uM at pH 5.5 to 7.2; assay type: cell-based
# T1 sequence (whole entry): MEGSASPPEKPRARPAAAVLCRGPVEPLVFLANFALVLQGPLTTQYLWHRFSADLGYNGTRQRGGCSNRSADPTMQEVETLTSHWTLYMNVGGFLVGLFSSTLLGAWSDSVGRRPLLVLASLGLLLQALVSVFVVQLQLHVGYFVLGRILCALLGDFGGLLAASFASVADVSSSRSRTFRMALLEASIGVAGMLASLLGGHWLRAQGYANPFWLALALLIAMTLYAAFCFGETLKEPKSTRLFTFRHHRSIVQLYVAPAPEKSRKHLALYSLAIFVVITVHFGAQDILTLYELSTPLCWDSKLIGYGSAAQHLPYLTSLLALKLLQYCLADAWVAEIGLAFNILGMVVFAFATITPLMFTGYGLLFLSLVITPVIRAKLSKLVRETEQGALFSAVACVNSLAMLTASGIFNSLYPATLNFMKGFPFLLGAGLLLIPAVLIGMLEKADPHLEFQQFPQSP
# [2] = test system: IGROV-1; assay: Antitumor activity against human IGROV1 cells expressing human RFC, FRalpha and PCFT xenografted in SCID mouse assessed as log cell kill at 180 mg/kg, iv administered on days 3, 7, 11, 15, and 19 postimplantation; assay type: functional
# Method in brief: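 Female ICR SCID mice, 10 weeks old, on a folate-deficient diet from 24 days before implant. Bilateral subcutaneous IGROV1 tumour fragments (30–60 mg, by trocar); mice pooled, then randomised. IV dosing on days 3, 7, 11, 15 and 19. Mice weighed daily; tumours measured by caliper 2–3 times weekly; mice sacrificed at 1500 mg tumour burden. Weight-loss nadir and recovery recorded.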
# [3] = target: T1, Proton-coupled folate transporter (Homo sapiens); assay: Inhibition of human PCFT-mediated [3H]MTX uptake expressed in chinese hamster R2 cells at pH 5.5 by dixon plot analysis relative to PMX; assay type: cell-based; settings: concentration not given here
# [4] = Antiproliferative activity against chinese hamster RT16 cells expressing human FRalpha assessed as reduction of viable cells after 96 hrs in the presence of 200 nM folic acid; assay type: functional, cell-based; settings: Cricetulus griseus, RT16, 96 h
# Method in brief: (§1)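 Same 96 h CellTiter-blue proliferation set-up in folate-free RPMI/10% dFBS with 2 nM leucovorin. Run in parallel incubations that included 200 nM folic acid alongside the antifolate, to establish FR-dependent uptake.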
# [5] = Antiproliferative activity against chinese hamster PC43-10 expressing human RFC assessed as reduction of viable cells after 96 hrs; assay type: functional; settings: Cricetulus griseus, PC43-10, 96 h
# [6] = target: T1, Proton-coupled folate transporter (Homo sapiens); assay: Induction of current in human PCFT expressed in xenopus oocyte at 5 uM at holding potential -90 mV by voltage clamp assay
# [7] = target: T1, Proton-coupled folate transporter (Homo sapiens); assay: Inhibition of human PCFT-mediated [3H]MTX uptake expressed in chinese hamster R2 cells at pH 6.8 […] relative to PMX; assay type: cell-based; settings: concentration not given here
# [8] = test system: R2; assay: Decrease in intracellular ATP concentration in chinese hamster R2 cells expressing human PCFT at 1 uM after 24 hrs by HPLC relative to control at pH 6.8; assay type: functional, Cricetulus griseus; set-up: scale not given: the % may be the effect or the level left
# Method in brief: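 R2/hPCFT4 CHO cells seeded in folate-free RPMI 1640 with 10% dialysed FBS and 25 nM leucovorin (pH 7.2). After 24 h, switched to the same medium buffered to pH 6.8 with 25 mM PIPES/25 mM HEPES. Drug at 1 µM, or vehicle (0.5% DMSO or H2O), for 24 h. Nucleotides extracted; ATP quantified by HPLC against vehicle control.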
# [9] = test system: IGROV-1; assay: Antiproliferative activity against human IGROV1 cells expressing human RFC, FRalpha and PCFT assessed as reduction of viable cells after 96 hrs in the presence of 200 nM folic acid; assay type: functional, cell-based; settings: IGROV-1, 96 h; method in brief: as §1
# [10] = test system: R2; assay: Antiproliferative activity against chinese hamster R2 cells assessed as reduction of viable cells after 96 hrs; settings: Cricetulus griseus, R2, 96 h
# [11] = test system: KB; assay: Antiproliferative activity against human KB cells expressing human RFC, FRalpha and PCFT assessed as reduction of viable cells after 96 hrs in the presence of 200 nM folic acid; assay type: functional, cell-based; method in brief: as §1
# [12] = Antiproliferative activity against chinese hamster R2(VC) cells assessed as reduction of viable cells after 96 hrs; settings: Cricetulus griseus
# [13] = Antiproliferative activity against chinese hamster D4 cells expressing human FRbeta assessed as reduction of viable cells after 96 hrs in the presence of 200 nM folic acid; assay type: functional, cell-based; settings: Cricetulus griseus, D4, 96 h; method in brief: as §1
# [14] = target: T2, Reduced folate transporter (Homo sapiens) (UniProt P41440); assay: Inhibition of human RFC-mediated [3H]MTX uptake in chinese hamster PC43-10 cells at 10 uM after 2 mins relative to control; assay type: cell-based
# T2 sequence (whole entry): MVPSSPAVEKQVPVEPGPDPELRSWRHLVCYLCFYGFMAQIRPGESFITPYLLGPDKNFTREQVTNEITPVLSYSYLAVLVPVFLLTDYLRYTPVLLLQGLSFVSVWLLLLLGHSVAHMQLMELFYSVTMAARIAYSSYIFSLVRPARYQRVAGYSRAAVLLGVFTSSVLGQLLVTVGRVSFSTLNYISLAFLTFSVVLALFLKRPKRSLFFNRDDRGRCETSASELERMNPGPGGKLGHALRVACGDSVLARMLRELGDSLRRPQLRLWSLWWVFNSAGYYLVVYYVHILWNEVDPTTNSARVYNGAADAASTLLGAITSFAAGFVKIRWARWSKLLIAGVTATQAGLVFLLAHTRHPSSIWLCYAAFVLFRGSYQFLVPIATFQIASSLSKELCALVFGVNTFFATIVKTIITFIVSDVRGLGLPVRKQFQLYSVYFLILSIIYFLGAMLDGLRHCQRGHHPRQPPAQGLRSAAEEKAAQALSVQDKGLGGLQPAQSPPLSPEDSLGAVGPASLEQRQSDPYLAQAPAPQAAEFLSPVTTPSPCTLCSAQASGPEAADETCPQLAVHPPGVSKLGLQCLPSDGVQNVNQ
# Method in brief: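 PC43-10 (hRFC) cells were suspended in Hank's balanced salts. […] Results were expressed per mg protein, and percent inhibition was taken versus control uptake.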
# [15] = test system: R2; assay: Inhibition of GARFTase in chinese hamster R2 cells expressing human PCFT assessed as incorporation of [14C]glycine into [14C]formyl GAR in the presence of 4 uM azaserine; assay type: cell-based; settings: Cricetulus griseus
# [16] = test system: R2; assay: Antiproliferative activity against chinese hamster R2 cells expressing human PCFT assessed as reduction of viable cells after 96 hrs; assay type: functional, cell-based; settings: Cricetulus griseus, R2, 96 h
# [17] = Antiproliferative activity against chinese hamster D4 cells expressing human FRbeta assessed as reduction of viable cells after 96 hrs; assay type: functional, cell-based; settings: Cricetulus griseus, D4, 96 h
# [18] = target: Folate receptor beta (Homo sapiens) (UniProt P14207); assay: Displacement of [3H]-folic acid from human FRbeta expressed in chinese hamster D4 cells after 15 mins; assay type: cell-based
# [19] = test system: IGROV-1; assay: Antiproliferative activity against human IGROV1 cells expressing human RFC, FRalpha and PCFT assessed as reduction of viable cells after 96 hrs; assay type: functional, cell-based; settings: IGROV-1, 96 h
# [20] = target: Folate receptor alpha (Homo sapiens) (UniProt P15328); assay: Displacement of [3H]-folic acid from human FRaplha expressed in chinese hamster RT16 cells after 15 mins; assay type: cell-based
# [21] = test system: KB; assay: Antiproliferative activity against human KB cells expressing human RFC, FRalpha and PCFT assessed as reduction of viable cells after 96 hrs; assay type: functional, cell-based
# [22] = Antiproliferative activity against chinese hamster RT16 cells expressing human FRalpha assessed as reduction of viable cells after 96 hrs; assay type: functional, cell-based; settings: Cricetulus griseus, RT16, 96 h
# [23] = test system: R2; assay: Antiproliferative activity against chinese hamster R2 cells expressing human PCFT assessed as growth inhibition in the presence of 60 uM adenosine and 10 uM thymidine; assay type: functional, cell-based; settings: Cricetulus griseus
# Method in brief: (§2)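 R2/hPCFT4 cells were grown in folate-free RPMI with 25 nM leucovorin and 10% dFBS and exposed to antifolate for up to 96 h. Rescue co-incubations used thymidine (10 µM), adenosine (60 µM) and AICA (320 µM), alone or combined. Viability was read by CellTiter-blue.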
# [24] = test system: R2; assay: Antiproliferative activity against chinese hamster R2 cells expressing human PCFT assessed as growth inhibition in the presence of 10 uM thymidine and 320 uM AICA; assay type: functional, cell-based; settings: Cricetulus griseus; method in brief: as §2
# [25] = test system: R2; assay: Antiproliferative activity against chinese hamster R2 cells expressing human PCFT assessed as growth inhibition at <50 nM in the presence of 10 uM thymidine; assay type: functional, cell-based; settings: Cricetulus griseus; method in brief: as §2
# [26] = test system: R2; assay: Antiproliferative activity against chinese hamster R2 cells expressing human PCFT assessed as growth inhibition in the presence of 60 uM adenosine; assay type: functional, cell-based; settings: Cricetulus griseus; method in brief: as §2
# Folate receptor alpha (Homo sapiens), sequence (P15328 25-234 limits assumed): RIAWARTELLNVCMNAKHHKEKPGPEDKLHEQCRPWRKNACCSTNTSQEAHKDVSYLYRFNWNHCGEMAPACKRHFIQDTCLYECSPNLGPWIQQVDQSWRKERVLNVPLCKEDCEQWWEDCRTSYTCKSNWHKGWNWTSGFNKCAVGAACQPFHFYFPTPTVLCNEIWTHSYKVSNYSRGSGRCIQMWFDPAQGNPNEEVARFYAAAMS
# Folate receptor beta (Homo sapiens), sequence (P14207 17-230 limits assumed): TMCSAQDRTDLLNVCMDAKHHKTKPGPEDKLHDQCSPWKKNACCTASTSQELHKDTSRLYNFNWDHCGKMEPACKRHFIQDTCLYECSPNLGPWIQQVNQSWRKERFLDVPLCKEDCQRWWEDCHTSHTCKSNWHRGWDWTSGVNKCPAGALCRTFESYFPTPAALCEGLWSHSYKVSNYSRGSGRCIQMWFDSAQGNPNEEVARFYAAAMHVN
Compound,IC50 [4],IC50 [5],Activity [8],IC50 [9],IC50 [10],IC50 [11],IC50 [12],inhibition [14],IC50 [16],also measured
Nc1nc2[nH]c(CCCCc3ccc(C(=O)N[C@@H](CCC(=O)O)C(=O)O)s3)cc2c(=O)[nH]1,> 1 µM,> 1 µM,90%,> 1 µM,> 1 µM,> 1 µM,> 1 µM,Active,,inhibition [1]: Active; LCK [2]: 2.3; inhibition [3]: 35%; Activity [6]: Active; inhibition [7]: 18%; IC50 [13]: > 1 µM
Nc1nc2c(c(=O)[nH]1)C[C@@H](CCc1ccc(C(=O)N[C@@H](CCC(=O)O)C(=O)O)cc1)CN2 [LOMETREXOL],> 0.188 µM,,76%,,,,> 1 µM,Active,0.038 µM,inhibition [15]: Active
Cc1nc(=O)c2cc(CN(C)c3ccc(C(=O)N[C@@H](CCC(=O)O)C(=O)O)s3)ccc2[nH]1 [RALTITREXED],,,,,,,,Active,,
Nc1nc(N)c2nc(CNc3ccc(C(=O)N[C@@H](CCCNC(=O)c4ccccc4C(=O)O)C(=O)O)cc3)cnc2n1 [TALOTREXIN],,,,,> 1 µM,,> 1 µM,Active,> 1 µM,inhibition [1]: inactive
Nc1nc(=O)c2c([nH]1)NCC(CNc1ccc(C(=O)N[C@@H](CCC(=O)O)C(=O)O)cc1)N2C=O (mixture of isomers),,,,,,,,Active,,
Nc1nc2[nH]c(CCc3ccc(C(=O)N[C@@H](CCC(=O)O)C(=O)O)s3)cc2c(=O)[nH]1,> 1 µM,> 1 µM,,> 1 µM,> 1 µM,> 1 µM,> 1 µM,Active,0.135 µM,IC50 [17]: 0.00658 µM; inhibition [18]: inactive; IC50 [19]: 0.123 µM; inhibition [20]: inactive; IC50 [21]: 0.00322 µM; IC50 [22]: 0.0389 µM; IC50 [13]: > 1 µM
Nc1nc2[nH]cc(CCc3ccc(C(=O)N[C@@H](CCC(=O)O)C(=O)O)cc3)c2c(=O)[nH]1 [PEMETREXED],,,17%,,,,,Active,,Activity [23]: inactive; inhibition [15]: Active; Activity [24]: Active; Activity [25]: inactive; Activity [26]: Active
Nc1nc2[nH]c(Cc3ccc(C(=O)N[C@@H](CCC(=O)O)C(=O)O)s3)cc2c(=O)[nH]1,> 1 µM,> 1 µM,,> 1 µM,> 1 µM,> 1 µM,> 1 µM,,0.291 µM,IC50 [19]: > 1 µM; IC50 [21]: 0.0419 µM; IC50 [22]: 0.122 µM
CN(Cc1cnc2nc(N)nc(N)c2n1)c1ccc(C(=O)N[C@@H](CCC(=O)O)C(=O)O)cc1 [METHOTREXATE],,,,,,,> 1 µM,,,

# — ChEMBL document CHEMBL1833876 (J Med Chem, 2011)
